# Assay outcomes as filed in PubChem.
# The list is not random: actives were taken first. Their share in the collection is about 2.6%.
# SIRT5 block – inhibitors of human sirtuin-5 desuccinylase | Purified SirT5, succinyl-peptide AMC, trypsin-coupled fluorescence | inhibition, % at 15 µM | 1.1% of 330,000 active | AID 652115; in the data active = inhibition above about 15%
# Casp6 inh – blocks human caspase-6 cleavage activity. P55212. purified caspase-6, Z-VEID-R110 cleavage fluorescence. inhibition, % at 12.5 µM. 0.53% of 350,000 active;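 active = mean inhibition across replicates at least about 35%, with every replicate also reaching that limit, limit read from the data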
# Target sequence (P55212 24-179 limits assumed): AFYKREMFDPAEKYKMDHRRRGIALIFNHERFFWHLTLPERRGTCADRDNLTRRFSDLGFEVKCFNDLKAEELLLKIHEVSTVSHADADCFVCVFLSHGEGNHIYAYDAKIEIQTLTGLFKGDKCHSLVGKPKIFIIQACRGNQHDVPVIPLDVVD
# Target sequence (P55212 194-293 limits assumed): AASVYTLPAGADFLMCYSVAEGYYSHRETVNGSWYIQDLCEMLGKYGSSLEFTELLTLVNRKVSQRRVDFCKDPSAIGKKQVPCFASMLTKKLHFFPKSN
# FGF22 binding – binders of recombinant human FGF22 by thermal shift. Q9HCT0. SYPRO orange fluorescence; percent of sucrose octasulfate shift, DMSO zero. activity (Tm shift, normalised), % at 9.99 µM. 1.5% of 340,000 active. AID 651658;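 active = mean Tm shift, scaled 0 neutral to 100 positive control, at about 1.3% or above, every replicate too, limit read from the data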
# Target sequence (Q9HCT0 whole entry, looked up): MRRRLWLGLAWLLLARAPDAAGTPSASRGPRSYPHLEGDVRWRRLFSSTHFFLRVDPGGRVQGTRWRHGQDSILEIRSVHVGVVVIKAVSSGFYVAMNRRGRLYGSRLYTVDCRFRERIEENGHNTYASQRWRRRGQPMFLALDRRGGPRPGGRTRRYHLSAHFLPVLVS
# NSD2 inh – inhibitors of human histone methyltransferase NSD2; O96028; NSD2 peptide methylation, AlphaScreen, 120 min; inhibition, % at 12.5 µM; 0.54% of 310,000 active; in the data active = inhibition above about 50%
# UCH37 inh – human UCH37 deubiquitinating enzyme inhibition; Q9Y5K5; purified proteasome/UCH37, Ub-AMC cleavage fluorescence; inhibition, % (test concentration not listed); 0.33% of 330,000 active;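 active = mean inhibition over replicate wells above about 20%, limit read from the data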
#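 System: Proteasome-associated human UCH37 deubiquitinase; Input: 0.15 nM proteasome in added enzyme buffer; Also added: Ub-AMC substrate from 1 µM stock; Incubation: 30 min compound-proteasome preincubation then 25 min substrate reaction, room temperature; Detection: fluorescence, ex 355 nm, em 460 nm; Read-out: % inhibition of Ub-AMC cleavage fluorescence; Benchmarks: no-proteasome and no-compound wells.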
# UCH37 confirm – UCH37 Ub-AMC cleavage inhibition, confirmed | 27% of 480 active | Proteasome-bound UCH37, Ub-AMC cleavage fluorescence | AID 624100 | inhibition, % at 20 µM | shares compounds with UCH37 inh;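 active = average inhibition over replicates above about 50%, so the earlier screening hit is confirmed, limit read from the data; inactive = the rest, counted as false positives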;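 note: based on cleavage rate fitted by regression over a 30 min kinetic read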
# Numbers stand for hits; – = inactive; · = not tested or not shown; ! = repeats disagree.
SMILES,SIRT5 block,Casp6 inh,FGF22 binding,NSD2 inh,UCH37 inh,UCH37 confirm
CN(C)CC(=O)Nc1ccc2c(c1)[C@@H]1C[C@@H](CC(=O)NCc3ccc(-c4ccccc4)cc3)O[C@@H](CO)[C@@H]1O2,–,–,–,·,·,·
O=C1C=C(Nc2ccccc2)c2ccccc2C1=O,–,97.3,–,–,65.0,–
COC(=O)C1SCC2C(=O)N(Cc3ccc(Cl)c(Cl)c3)CC(=O)N21 (stereo not given),–,–,–,–,28.9,–
CC(NC(=O)COC(=O)c1ccc([N+](=O)[O-])o1)c1ccccc1 (stereo not given),–,–,–,–,25.9,–
Cn1cccc1/C=C1\SC(=S)N(CC(=O)O)C1=O,–,–,–,–,25.1,–
CCCNC(=O)N[C@H]1CC[C@@H](CCn2cc(-c3cccc(F)c3)nn2)O[C@H]1CO,–,–,–,·,·,·
C[C@@H]1CN([C@@H](C)CO)S(=O)(=O)c2ccc(C3=CCCC3)cc2O[C@@H]1CN(C)C(=O)CN(C)C,–,–,–,·,·,·
O=C(Nc1ccccc1F)N[C@@H]1CC[C@H](CCNC(=O)C2CCOCC2)O[C@H]1CO,–,–,–,·,·,·
O=C(O)COc1ccccc1/C=C1\SC(=S)N(N=Cc2ccccc2O)C1=O,·,·,·,·,–,·
Cc1ccc(NC(=O)CSc2nc(N)cc(=O)[nH]2)cc1S(=O)(=O)N1CCOCC1,–,–,–,–,–,·
FC(F)(F)C1=Nc2cccc3cccc(c23)N1,–,–,–,–,56.9,–
O=C(O)CN1C(=O)/C(=C\c2cccc(OCc3ccc(Cl)cc3)c2)SC1=S,–,–,–,–,28.5,81.8
C[C@H]1CCCCO[C@H](CN(C)C(=O)Nc2ccccc2)[C@@H](C)CN([C@@H](C)CO)C(=O)c2cc(NC(=O)Nc3cccc4ccccc34)ccc2O1,–,–,·,·,·,·
C=Cc1c(C)c2cc3[nH]c(cc4nc(cc5nc(cc1[nH]2)C(C)=C5CCC(=O)O)C(CCC(=O)O)=C4C)c(C)c3C=C,·,56.8,–,·,46.8!,99.9
COCCNC(=O)/C(C#N)=C/c1ccc(-c2ccc(OC)cc2[N+](=O)[O-])o1,·,·,·,–,51.9,–
COc1ccccc1-c1cn(CC[C@@H]2CC[C@H](NC(=O)C3CCCCC3)[C@@H](CO)O2)nn1,–,–,–,·,·,·
CNC[C@@H]1OCCCC[C@H](C)Oc2ccc(NC(=O)Nc3c(C)noc3C)cc2C(=O)N([C@@H](C)CO)C[C@@H]1C,–,–,–,·,·,·
Cc1noc(C)c1NC(=O)N(C)C[C@H]1Oc2ccc(NC(=O)NC3CCCCC3)cc2C(=O)N([C@@H](C)CO)C[C@@H]1C,–,–,–,·,·,·
CCCCCCC1(C)NC(=S)N(c2ccccc2)N1 (stereo not given),–,–,–,–,·,·
Cc1ccc(S(=O)(=O)N(C)C[C@@H]2Oc3c(NC(=O)c4ccc(-c5nccs5)cc4)cccc3C(=O)N([C@@H](C)CO)C[C@@H]2C)cc1,–,·,–,·,·,·
N#C/C(=C\c1ccc(N2CCOCC2)o1)C(=O)NCC1CCCO1 (stereo not given),–,–,–,–,30.7,–
O=C(O)C(O)Cc1c[nH]c2ccccc12 (stereo not given),–,–,–,·,–,·
COc1cc(/C=C(\C#N)c2nc3ccccc3s2)cc([N+](=O)[O-])c1O,–,–,–,–,26.3,53.0
O=C(O)CN1C(=O)/C(=C\c2cccc(OCc3ccccc3F)c2)SC1=S,–,–,–,–,–,·
CC(=NNC(=O)c1cccc(NN=C(C)c2cc(O)ccc2O)c1)c1cc(O)ccc1O,·,·,·,·,35.5,–
SMILES,SIRT5 block,Casp6 inh,FGF22 binding,NSD2 inh,UCH37 inh,UCH37 confirm
N#C/C(=C\c1ccc(N2CCOCC2)o1)C(=O)NC1CCCCC1,–,–,–,–,29.6,–
Clc1ccc(Nc2nc(-c3ccncc3)cs2)cc1,·,·,·,–,49.4,–
Cc1cc(C(=O)C[N+]2(C)CCOCC2)c(C)n1-c1ccc(Br)cc1,–,–,–,–,44.7,–
COc1cccc(C#Cc2ccc3c(c2)O[C@@H](CN(C)S(=O)(=O)c2ccccc2F)[C@@H](C)CN([C@@H](C)CO)S3(=O)=O)c1,–,–,–,·,·,·
O=C1C=C(Nc2ccccc2C(=O)O)c2ccccc2C1=O,–,89.0,–,·,82.2,93.3
COCCNC(=O)/C(C#N)=C/c1ccc(N2CCOCC2)o1,·,·,·,–,37.6,–
CCOC(=O)c1c(N2C(=O)C3CC(C)=C(C)CC3C2=O)sc(C)c1C (stereo not given),·,·,·,–,43.1,63.9
NC(=O)CC(NC(=O)Cc1ccc(Cl)cc1)c1ccc(NCCc2ccccc2F)c([N+](=O)[O-])c1 (stereo not given),·,–,–,·,47.8,–
C=C(c1ccccc1)c1ccccc1N,·,–,–,·,39.7,–
